From ChEMBL document CHEMBL1136302, “Modified 3-alkyl-1,8-dibenzylxanthines as GTP-competitive inhibitors of phosphoenolpyruvate carboxykinase” (Bioorg Med Chem Lett, 2003)

What was measured:
[1] = Inhibitory activity against human cytosolic phosphoenolpyruvate carboxykinase (PEPCK) enzyme
Method in brief: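 Recombinant human cytosolic GST-PEPCK at room temperature in 30 mM potassium phosphate pH 7.6 with 0.3 mM GTP, 0.3 mM OAA, 3 mM MgCl2, 0.075 mM MnCl2, 1 mM DTT, 0.2 mM ADP, 1 mM NADH and 1 mg/mL BSA. Coupled to pyruvate kinase and lactate dehydrogenase (0.9 U/mL each). Absorbance change at 340 read over 20 min. Eight concentrations in duplicate, averaged; IC50 derived.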

[2] = Inhibitory activity against human cytosolic phosphoenolpyruvate carboxykinase (PEPCK) enzyme at a concentration of 500 uM
Method in brief: (§1)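 The same coupled GST-PEPCK assay was run in 30 mM potassium phosphate pH 7.6 at room temperature. It used 0.3 mM each of GTP and OAA, plus Mg2+/Mn2+, ADP, NADH and BSA, with pyruvate kinase and lactate dehydrogenase coupling. Rate was read at 340 over 20 min. Percent inhibition is given at the highest concentration tested, as the duplicate average.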

[3] = Inhibitory activity against human cytosolic phosphoenolpyruvate carboxykinase (PEPCK) enzyme at a concentration of 25 uM; method in brief: as §1

Compound	IC50 [1] [µM]	other results
C=CCn1c(=O)c2[nH]c(CC)nc2n(CCCC)c1=O	100	
CCCCn1c(=O)n(Cc2ccccc2)c(=O)c2[nH]c(Cc3ccc(NC(C)=O)cc3)nc21	8.15	
C=CCn1c(=O)c2[nH]c(-c3ccc(NC(C)=O)cc3)nc2n(CCCC)c1=O		inhibition [2]: 1.7%
CCCCn1c(=O)n(CCOC)c(=O)c2[nH]c(Cc3ccc(NC(C)=O)cc3)nc21		inhibition [3]: 36%
C=CCn1c(=O)c2[nH]c(C)nc2n(CCCC)c1=O	225	
C=CCn1c(=O)c2[nH]c(Cc3ccc(N)cc3)nc2n(CCCC)c1=O	37	
C=CCn1c(=O)c2[nH]cnc2n(CCCC)c1=O		inhibition [2]: 39%
CCCCn1c(=O)n(Cc2cccc(F)c2)c(=O)c2[nH]c(Cc3ccc(NC(C)=O)cc3)nc21		inhibition [3]: 46%
C=CCn1c(=O)c2c(nc(C)n2CC)n(CCCC)c1=O		inhibition [2]: 34%
CCCCn1c(=O)n(CCC)c(=O)c2[nH]c(C)nc21	375	
CCCCn1c(=O)n(Cc2ccccc2F)c(=O)c2[nH]c(Cc3ccc(NC(C)=O)cc3)nc21	2.11	
C=CCn1c(=O)c2[nH]c(Cc3ccccc3)nc2n(CCCC)c1=O		inhibition [3]: 29%
